From ChEMBL document CHEMBL3774374, “The Effect of Small Molecules on Sterol Homeostasis: Measuring 7-Dehydrocholesterol in Dhcr7-Deficient Neuro2a Cells and Human Fibroblasts” (J Med Chem, 2016)
Blank lines part the entries; values can stand above or below the compound they belong to. Activity calls are given as the source filed them. No cut-off for these calls is given here.

Experiments:
[1] = molecular target: T1, 3-beta-hydroxysteroid-Delta(8),Delta(7)-isomerase (Mus musculus) (UniProt P70245); assay: Inhibition of delta 8-7 isomerase in mouse Neuro2a cells assessed as decrease in 7-DHC levels at 1 uM by LC-MS/GC-MS analysis; format: cell-based
T1 sequence (whole entry): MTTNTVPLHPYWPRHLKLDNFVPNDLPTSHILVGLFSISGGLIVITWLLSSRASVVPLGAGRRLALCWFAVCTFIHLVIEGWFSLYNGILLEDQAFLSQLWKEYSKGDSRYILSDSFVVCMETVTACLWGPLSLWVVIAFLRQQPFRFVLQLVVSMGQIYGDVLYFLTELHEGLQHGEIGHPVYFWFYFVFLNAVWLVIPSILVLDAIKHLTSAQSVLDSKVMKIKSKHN
Procedure, shortened: (§1)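 Control Neuro2a cells (10000/well, 0.5% FBS) on compound, 24 h. Hoechst cell count, then methanol lysis with labelled standards (d7-7-DHC, 13C3-desmosterol, 13C3-lanosterol), PTAD derivatization 20 min at RT, UPLC-MS SRM. GC-MS of silylated extract for further sterols.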

[2] = molecular target: 3-beta-hydroxysteroid-Delta(8),Delta(7)-isomerase (Homo sapiens) (UniProt Q15125); assay: Inhibition of delta 8-7 isomerase in human SLOS fibroblasts assessed as decrease in 7-DHC levels at 10 nM after 5 days by LC-MS/GC-MS analysis
Procedure, shortened: (§2)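 SLOS patient skin fibroblasts (passage 8–20) grown in 96-well plates in delipidated serum with compound for 5 days; three different SLOS lines. Sterols quantified by PTAD-derivatized UPLC-MS plus GC-MS; 7-DHC expressed as percentage of untreated cells.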

Fibroblast [3] = assay: Decrease in cholesterol levels in human SLOS fibroblasts at 10 nM after 5 days by LC-MS/GC-MS analysis; format: functional, cell-based; procedure, shortened: as §2
[4] = molecular target: T2, Delta(24)-sterol reductase (Mus musculus) (UniProt Q8VCH6); assay: Inhibition of DR24 in Dhcr7-deficient mouse Neuro2a cells assessed as decrease in 7-DHC levels at 200 nM after 24 hrs by LC-MS analysis; format: cell-based
T2 sequence (whole entry): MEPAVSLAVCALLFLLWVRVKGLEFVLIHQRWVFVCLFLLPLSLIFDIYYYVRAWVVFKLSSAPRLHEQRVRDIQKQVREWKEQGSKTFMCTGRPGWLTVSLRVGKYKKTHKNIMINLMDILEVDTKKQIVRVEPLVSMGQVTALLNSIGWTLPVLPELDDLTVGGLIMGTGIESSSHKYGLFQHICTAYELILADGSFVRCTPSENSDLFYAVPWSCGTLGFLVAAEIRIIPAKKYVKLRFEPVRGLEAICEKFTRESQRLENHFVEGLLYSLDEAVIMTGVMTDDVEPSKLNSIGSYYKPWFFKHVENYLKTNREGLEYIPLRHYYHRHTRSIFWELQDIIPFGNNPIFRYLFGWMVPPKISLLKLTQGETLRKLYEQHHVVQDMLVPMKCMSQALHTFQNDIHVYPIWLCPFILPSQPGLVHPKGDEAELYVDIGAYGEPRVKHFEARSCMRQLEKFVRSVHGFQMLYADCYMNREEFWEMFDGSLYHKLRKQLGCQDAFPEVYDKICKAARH
Procedure, shortened: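 384-well screen: Dhcr7-deficient Neuro2a cells (13000/well, 0.5% FBS) with compound at 20 or 200 nM (five wells each), 24 h at 37 °C. Cells counted after Hoechst imaging, then methanol lysis with d7-7-DHC standard, PTAD derivatization 20 min at RT, UPLC-MS SRM (7-DHC 560→365). Read-out is pg 7-DHC per cell.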

[5] = Cytotoxicity against human SLOS fibroblasts at 5 uM after 5 days by Cell Titer assay; format: cell-based; details: fibroblast, 120 h
[6] = molecular target: T1, 3-beta-hydroxysteroid-Delta(8),Delta(7)-isomerase (Mus musculus); assay: Inhibition of delta 8-7 isomerase in Dhcr7-deficient mouse Neuro2a cells assessed as decrease in 7-DHC levels at 200 nM after 24 hrs by LC-MS analysis; format: cell-based
Procedure, shortened: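 384-well screen: Dhcr7-deficient Neuro2a cells (13000/well) dispensed in 0.5% FBS medium onto predeposited compound (five wells each at 20 and 200 nM) and incubated 24 h at 37 °C. Nuclei Hoechst-stained and counted by automated imaging. Cells lysed in MeOH with deuterated and 13C standards, then derivatised with PTAD for 20 min at RT. 7-DHC measured by isocratic UPLC-MS (SRM) and expressed as pg per cell; DMSO wells served as controls.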

[7] = molecular target: T1, 3-beta-hydroxysteroid-Delta(8),Delta(7)-isomerase (Mus musculus); assay: Inhibition of delta 8-7 isomerase in Dhcr7-deficient mouse Neuro2a cells assessed as decrease in 7-DHC levels at 1 uM by LC-MS/GC-MS analysis; format: cell-based
Procedure, shortened: (§3)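 Dhcr7-deficient Neuro2a cells (13000/well, 0.5% FBS medium) on predeposited compound, 24 h at 37 °C. Hoechst-stained and imaged to count cells. Lysed in methanol containing isotope-labelled sterol standards, derivatized with PTAD 20 min at RT, then isocratic C18 UPLC-MS/SRM. Remaining extract silylated with BSTFA for GC-MS, quantified against d7-cholesterol. Follow-up runs in triplicate.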

[8] = molecular target: T3, Delta(24)-sterol reductase (Homo sapiens) (UniProt Q15392); assay: Inhibition of DR24 in human SLOS fibroblasts assessed as decrease in 7-DHC levels at 10 nM after 5 days by LC-MS/GC-MS analysis; procedure, shortened: as §2
T3 sequence (whole entry): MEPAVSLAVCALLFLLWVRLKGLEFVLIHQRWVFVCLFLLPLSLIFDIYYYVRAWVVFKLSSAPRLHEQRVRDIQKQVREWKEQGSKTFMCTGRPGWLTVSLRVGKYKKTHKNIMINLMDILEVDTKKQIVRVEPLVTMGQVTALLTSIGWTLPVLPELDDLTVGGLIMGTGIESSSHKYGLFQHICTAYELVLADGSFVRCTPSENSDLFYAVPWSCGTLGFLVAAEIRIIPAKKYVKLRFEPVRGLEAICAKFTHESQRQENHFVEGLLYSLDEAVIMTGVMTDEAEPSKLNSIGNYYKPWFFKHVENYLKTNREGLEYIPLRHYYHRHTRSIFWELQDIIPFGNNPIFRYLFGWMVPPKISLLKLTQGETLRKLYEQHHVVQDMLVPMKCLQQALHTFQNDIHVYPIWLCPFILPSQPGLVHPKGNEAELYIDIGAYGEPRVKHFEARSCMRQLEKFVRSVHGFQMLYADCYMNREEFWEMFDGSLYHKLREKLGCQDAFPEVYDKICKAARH

[9] = molecular target: T2, Delta(24)-sterol reductase (Mus musculus); assay: Inhibition of DR24 in mouse Neuro2a cells assessed as decrease in 7-DHC levels at 1 uM by LC-MS/GC-MS analysis; format: cell-based; procedure, shortened: as §1
[10] = molecular target: T2, Delta(24)-sterol reductase (Mus musculus); assay: Inhibition of DR24 in Dhcr7-deficient mouse Neuro2a cells assessed as decrease in 7-DHC levels at 1 uM by LC-MS/GC-MS analysis; format: cell-based; procedure, shortened: as §3
Fibroblast [11] = assay: Increase in lanosterol levels in human SLOS fibroblasts at 1 uM by LC-MS/GC-MS analysis; format: functional, cell-based; procedure, shortened: as §2
N2a = assay: Increase in lanosterol levels in Dhcr7-deficient mouse Neuro2a cells at 1 uM by LC-MS analysis; format: functional, cell-based; procedure, shortened: as §3
[12] = molecular target: T4, Lanosterol 14-alpha demethylase (Mus musculus, UniProt Q8K0C4); assay: Inhibition of 14 alpha demethylase in Dhcr7-deficient mouse Neuro2a cells assessed as decrease in desmosterol levels at 1 uM by LC-MS/GC-MS analysis; format: cell-based; procedure, shortened: as §3
T4 sequence (Q8K0C4 whole entry): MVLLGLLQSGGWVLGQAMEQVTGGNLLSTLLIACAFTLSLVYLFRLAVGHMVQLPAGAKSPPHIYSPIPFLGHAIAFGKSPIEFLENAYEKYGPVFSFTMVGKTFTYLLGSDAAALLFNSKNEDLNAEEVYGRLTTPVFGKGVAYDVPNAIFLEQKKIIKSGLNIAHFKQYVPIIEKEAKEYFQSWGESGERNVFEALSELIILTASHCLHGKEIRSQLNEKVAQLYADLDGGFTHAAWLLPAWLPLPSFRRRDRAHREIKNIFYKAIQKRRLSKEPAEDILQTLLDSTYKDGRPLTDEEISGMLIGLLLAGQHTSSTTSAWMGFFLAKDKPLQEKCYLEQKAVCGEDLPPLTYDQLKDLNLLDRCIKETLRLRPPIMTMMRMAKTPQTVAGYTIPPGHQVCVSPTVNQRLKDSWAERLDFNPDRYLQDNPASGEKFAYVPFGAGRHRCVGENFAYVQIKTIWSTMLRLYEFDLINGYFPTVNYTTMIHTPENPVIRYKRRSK

[13] = Antiproliferative activity against Dhcr7-deficient mouse Neuro2a cells at 500 nM; format: cell-based; details: n2a, 0.5 µM
Procedure, shortened: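 Dhcr7-deficient Neuro2a cells treated with compound; proliferation followed by Hoechst nuclear staining and automated microscope imaging with cell counts per well.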

[14] = molecular target: T4, Lanosterol 14-alpha demethylase; assay: Inhibition of 14 alpha demethylase in Dhcr7-deficient mouse Neuro2a cells assessed as increase in cholesterol levels at 1 uM by LC-MS/GC-MS analysis; format: cell-based; procedure, shortened: as §3
[15] = molecular target: T4, Lanosterol 14-alpha demethylase; assay: Inhibition of 14 alpha demethylase in Dhcr7-deficient mouse Neuro2a cells assessed as decrease in 7-DHC levels at 1 uM by LC-MS/GC-MS analysis; format: cell-based; procedure, shortened: as §3
[16] = molecular target: T4, Lanosterol 14-alpha demethylase; assay: Inhibition of 14 alpha demethylase in Dhcr7-deficient mouse Neuro2a cells assessed as increase in lanosterol levels at 1 uM by LC-MS/GC-MS analysis; format: cell-based; procedure, shortened: as §3
[17] = molecular target: T2, Delta(24)-sterol reductase (Mus musculus); assay: Inhibition of C-24 reductase in Dhcr7-deficient mouse Neuro2a cells assessed as increase in desmosterol levels at 1 uM by LC-MS/GC-MS analysis; format: cell-based; procedure, shortened: as §3
[18] = molecular target: T2, Delta(24)-sterol reductase (Mus musculus); assay: Inhibition of C-24 reductase in Dhcr7-deficient mouse Neuro2a cells assessed as increase in zymosterol levels at 1 uM by LC-MS/GC-MS analysis; format: cell-based; procedure, shortened: as §3

Chain of 3-beta-hydroxysteroid-Delta(8),Delta(7)-isomerase (Homo sapiens) (Q15125 whole entry): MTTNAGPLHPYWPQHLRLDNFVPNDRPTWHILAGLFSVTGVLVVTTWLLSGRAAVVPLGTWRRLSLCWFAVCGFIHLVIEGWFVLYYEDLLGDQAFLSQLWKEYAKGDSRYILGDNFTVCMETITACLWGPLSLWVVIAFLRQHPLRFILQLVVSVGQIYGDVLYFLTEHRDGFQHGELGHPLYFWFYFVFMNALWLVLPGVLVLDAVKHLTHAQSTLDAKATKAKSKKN

Activity (decrease in 7-DHC levels) [1]: Active
inhibition [2]: Active
inhibition [4]: Active
inhibition [6]: Active
inhibition [7]: Active
inhibition [8]: Active
Decrease in 7-DHC levels (active/inactive call) [9]: Active
inhibition [10]: Active
SMILES: Cc1c(-c2ccc(O)cc2)n(Cc2ccc(OCCN3CCCCCC3)cc2)c2ccc(O)cc12 [BAZEDOXIFENE]
Activity (Fibroblast [3]): inactive
Activity [5]: Toxic

SMILES: CC(=O)O[C@@]1(C(C)=O)CC[C@H]2[C@H]3C=C(C)C4=CC(=O)CC[C@]4(C)[C@H]3CC[C@@]21C
Activity (Fibroblast [11]): Active
Activity (N2a): Active

inhibition (INH) [12]: Active
inhibition (INH) [14]: Active
inhibition (INH) [15]: Active
inhibition (INH) [16]: Active
SMILES: Oc1c(Cl)cc(Cl)c(Cl)c1Cc1c(O)c(Cl)cc(Cl)c1Cl [HEXACHLOROPHENE]
Activity [13]: Toxic

Activity (decrease in 7-DHC levels) [1]: Active
inhibition [17]: Active
inhibition [7]: Active
Decrease in 7-DHC levels (active/inactive call) [9]: Active
inhibition [10]: Active
inhibition [18]: Active
SMILES: Oc1ccc2c(c1)CC[C@H](c1ccccc1)[C@@H]2c1ccc(OCCN2CCCC2)cc1
